Laboratory results published in ChEMBL document CHEMBL1772969, “Synthesis, structure-activity relationship, and antimalarial activity of ureas and thioureas of 15-membered azalides” (J Med Chem, 2011).
Calls of active or inactive are those of the source. The rule behind the calls is not given here.

Assays:
Plasmodium berghei [1] = test: Antiplasmodial activity against Plasmodium berghei KBG-173 infected in mouse assessed as mouse without parasitemia at 60 mg/kg, sc bid for 3 days measured on day 31; assay type: functional, organism-based; design: dose 60 mg/kg
In short: (§1)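 P. berghei KBG-173: 5 × 10⁶ infected erythrocytes injected intraperitoneally into male mice (24–30 g); parasitemia 1.0–3.7% by day 3. Oil suspension given subcutaneously twice daily at 160, 40 or 10 mg/kg on days 3–5 postinfection (totals 960/240/60 mg/kg); 4–5 mice per group. Blood films on day 6, then biweekly to day 31; film-negative on day 31 counted as cured.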

HepG2 = test: Cytotoxicity against human HepG2 cells after 1 to 4 hrs by MTS assay; assay type: cell-based
In short: (§2)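 HepG2 and THP-1 cells grown in RPMI 1640 with 10% FBS at 37 °C, 5% CO₂, and passaged twice weekly. Compounds applied as continuous exposure. Viability read by MTS reagent, 1–4 h incubation, absorbance at 490 nm; IC₅₀ derived.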

THP-1 = test: Cytotoxicity against human THP1 cells after 1 to 4 hrs by MTS assay; assay type: cell-based; in short: as §2
Plasmodium falciparum [2] = test: Antimalarial activity against chloroquine/pyrimethamine-resistant Plasmodium falciparum W2 after 48 hrs by [3H]hypoxanthine incorporation assay; assay type: functional, organism-based
In short: (§3)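 [3H]hypoxanthine incorporation assay (Desjardins method, Milhous modification) with 48 h drug exposure. Compounds and controls were 2-fold diluted across 11 concentrations. IC50 was fitted by nonlinear logistic dose-response. Values are averaged where multiple results were generated, with relative errors usually <30%.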

Plasmodium falciparum [3] = test: Antimalarial activity against multidrug-resistant Plasmodium falciparum TM91C235 after 48 hrs by [3H]hypoxanthine incorporation assay; assay type: functional, organism-based; in short: as §3
[4] = Half life in human liver microsomes at 1 uM by LCMS analysis; assay type: ADME, Microsome
In short: (§4)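 Compound at 1 μM final with 0.5 mg/mL pooled human or mouse liver microsomes, 1.3 mM NADP, 3.3 mM MgCl₂, 0.1 M PBS pH 7.4. Reaction started with 1 U/mL G6PD, shaken at 37 °C. Aliquots quenched with cold acetonitrile at 0, 10, 20, 30 and 60 min and quantified by LCMS. t₁/₂ taken from log plot of total ion chromatogram area remaining.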

Plasmodium berghei [5] = test: Antiplasmodial activity against Plasmodium berghei KBG-173 infected in mouse assessed as mouse without parasitemia at 240 mg/kg, sc bid for 3 days measured on day 31; assay type: functional, organism-based; design: dose 240 mg/kg; in short: as §1
Plasmodium berghei [6] = test: Antiplasmodial activity against Plasmodium berghei KBG-173 infected in sc dosed mouse administered bid for 3 days; assay type: functional
In short: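 Male mice (24-30 g) were infected ip with 5 × 10⁶ P. berghei KBG-173-infected erythrocytes. Drug suspended in palm/peanut oil was given sc twice daily on days 3-5 post-infection at 160, 40 or 10 mg/kg per dose, 0.01 mL/g, in groups of 4-5. Blood films were taken day 6, then biweekly to day 31. Mice smear-negative on day 31 were counted cured. CD50 is the daily dose curing 50%.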

[7] = Half life in mouse liver microsomes at 1 uM by LCMS analysis; assay type: ADME, Microsome; in short: as §4
Plasmodium falciparum [8] = test: Antimalarial activity against chloroquine-sensitive Plasmodium falciparum D6 after 48 hrs by [3H]hypoxanthine incorporation assay; assay type: functional, organism-based; in short: as §3
[9] = Apparent volume of distribution during terminal phase in Sprague-Dawley rat at 10 mg/kg, iv and 30 mg/kg, po; assay type: ADME, organism-based; details: in vivo, read-out: Vz/F
In short: (§5)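 Male Sprague-Dawley rats (250–300 g), crossover design. Dosed 10 mg/kg iv, then 2-day washout, then 30 mg/kg oral (free base equivalent), formulated in 1%/20% Encapsin (w/v) and saline. Blood sampled up to 24 h and analysed by LC-MS/MS. Clearance and terminal-phase Vd based on blood concentration.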

[10] = Oral bioavailability in Sprague-Dawley rat at 30 mg/kg; assay type: ADME, organism-based; details: in vivo; in short: as §5
[11] = Half life in Sprague-Dawley rat at 10 mg/kg, iv and 30 mg/kg, po; assay type: ADME, organism-based; details: in vivo; in short: as §5
[12] = Blood clearance in Sprague-Dawley rat at 10 mg/kg, iv and 30 mg/kg, po; assay type: ADME, organism-based; details: whole blood; in short: as §5

SMILES | Activity (Plasmodium berghei [1]) | IC50 (HepG2) | IC50 (THP-1) | IC50 (Plasmodium falciparum [2]) | IC50 (Plasmodium falciparum [3]) | half-life at 1 µM [4] | Activity (Plasmodium berghei [5]) | CD50 (Plasmodium berghei [6]) | half-life at 1 µM [7] | IC50 (Plasmodium falciparum [8]) | Vd/F [9] | bioavailability [10] | half-life [11] | clearance [12]
CC[C@H]1OC(=O)[C@H](C)[C@@H](O[C@H]2C[C@@](C)(OC)[C@@H](O)[C@H](C)O2)[C@H](C)[C@@H](O[C@@H]2O[C@H](C)C[C@H](N(C)C)[C@H]2O)[C@](C)(O)C[C@@H](C)CN(CCCNC(=O)Nc2ccc3ccccc3c2)[C@H](C)[C@@H](O)[C@]1(C)O | inactive | 48000 nM | 40000 nM | 127 nM | 81 nM | > 2 h | inactive | >960 mg/kg | > 2 h | 138 nM |  |  |  | 
CC[C@H]1OC(=O)[C@H](C)[C@@H](O[C@H]2C[C@@](C)(OC)[C@@H](O)[C@H](C)O2)[C@H](C)[C@@H](O[C@@H]2O[C@H](C)C[C@H](N(C)C)[C@H]2O)[C@](C)(O)C[C@@H](C)CN(CCCNC(=S)NCc2ccccc2)[C@H](C)[C@@H](O)[C@]1(C)O |  | > 50000 nM | 47000 nM | 121 nM | 156 nM | > 2 h |  | 285 mg/kg | > 2 h | 257 nM | 10.4 L/kg | 3.4% | 30 h | 4 mL/min/kg
CC[C@H]1OC(=O)[C@H](C)[C@@H](O[C@H]2C[C@@](C)(OC)[C@@H](O)[C@H](C)O2)[C@H](C)[C@@H](O[C@@H]2O[C@H](C)C[C@H](N(C)C)[C@H]2O)[C@](C)(O)C[C@@H](C)CN(CCCNC(=O)Nc2cccc3ccccc23)[C@H](C)[C@@H](O)[C@]1(C)O |  | > 50000 nM | > 50000 nM | 173 nM | 131 nM | > 2 h |  | 150 mg/kg | > 2 h | 215 nM |  |  |  | 
CC[C@H]1OC(=O)[C@H](C)[C@@H](O[C@H]2C[C@@](C)(OC)[C@@H](O)[C@H](C)O2)[C@H](C)[C@@H](O[C@@H]2O[C@H](C)C[C@H](N(C)C)[C@H]2O)[C@](C)(O)C[C@@H](C)CN(CCCNC(=S)NCCc2ccccc2)[C@H](C)[C@@H](O)[C@]1(C)O | inactive | 47000 nM | 23000 nM | 167 nM | 200 nM | > 2 h |  | 780 mg/kg | > 2 h | 215 nM |  |  |  | 
CC[C@H]1OC(=O)[C@H](C)[C@@H](O[C@H]2C[C@@](C)(OC)[C@@H](O)[C@H](C)O2)[C@H](C)[C@@H](O[C@@H]2O[C@H](C)C[C@H](N(C)C)[C@H]2O)[C@](C)(O)C[C@@H](C)CN(CCCN(CCC#N)C(=O)NC(C)c2cccc3ccccc23)[C@H](C)[C@@H](O)[C@]1(C)O (stereo not given in full) |  | 48000 nM | 40000 nM | 136 nM | 97 nM | > 2 h | inactive | 510 mg/kg | > 2 h | 200 nM |  |  |  | 
CC[C@H]1OC(=O)[C@H](C)[C@@H](O[C@H]2C[C@@](C)(OC)[C@@H](O)[C@H](C)O2)[C@H](C)[C@@H](O[C@@H]2O[C@H](C)C[C@H](N(C)C)[C@H]2O)[C@](C)(O)C[C@@H](C)CN(CCCN(CCC#N)C(=S)NCc2ccccc2)[C@H](C)[C@@H](O)[C@]1(C)O |  | 44000 nM | 11000 nM | 139 nM | 126 nM | > 2 h |  | >960 mg/kg | > 2 h | 204 nM |  |  |  | 
CC[C@H]1OC(=O)[C@H](C)[C@@H](O[C@H]2C[C@@](C)(OC)[C@@H](O)[C@H](C)O2)[C@H](C)[C@@H](O[C@@H]2O[C@H](C)C[C@H](N(C)C)[C@H]2O)[C@](C)(O)C[C@@H](C)CN(CCNC(=O)Nc2cccc3ccccc23)[C@H](C)[C@@H](O)[C@]1(C)O |  | 35000 nM | 14000 nM | 79 nM | 42 nM | > 2 h |  |  | > 2 h | 142 nM |  |  |  | 
CCOC(=O)CCN(CCN1C[C@H](C)C[C@@](C)(O)[C@H](O[C@@H]2O[C@H](C)C[C@H](N(C)C)[C@H]2O)[C@@H](C)[C@H](O[C@H]2C[C@@](C)(OC)[C@@H](O)[C@H](C)O2)[C@@H](C)C(=O)O[C@H](CC)[C@@](C)(O)[C@H](O)[C@H]1C)C(=O)Nc1ccc2ccccc2c1 |  | 23000 nM | 20000 nM | 207 nM | 2150 nM | > 2 h |  |  | > 2 h | 773 nM |  |  |  | 
CC[C@H]1OC(=O)[C@H](C)[C@@H](O[C@H]2C[C@@](C)(OC)[C@@H](O)[C@H](C)O2)[C@H](C)[C@@H](O[C@@H]2O[C@H](C)C[C@H](N(C)C)[C@H]2O)[C@](C)(O)C[C@@H](C)CN(CCCNC(=S)Nc2cccc3ccccc23)[C@H](C)[C@@H](O)[C@]1(C)O |  | 48000 nM | 40000 nM | 155 nM | 131 nM | > 2 h |  | 195 mg/kg | > 2 h | 116 nM |  |  |  | 
CC[C@H]1OC(=O)[C@H](C)[C@@H](O[C@H]2C[C@@](C)(OC)[C@@H](O)[C@H](C)O2)[C@H](C)[C@@H](O[C@@H]2O[C@H](C)C[C@H](N(C)C)[C@H]2O)[C@](C)(O)C[C@@H](C)CN(CCNC(=O)Nc2ccccc2)[C@H](C)[C@@H](O)[C@]1(C)O |  | 48000 nM | 27000 nM | 67 nM | 103 nM | > 2 h |  |  | > 2 h | 223 nM |  |  |  | 
CC[C@H]1OC(=O)[C@H](C)[C@@H](O[C@H]2C[C@@](C)(OC)[C@@H](O)[C@H](C)O2)[C@H](C)[C@@H](O[C@@H]2O[C@H](C)C[C@H](N(C)C)[C@H]2O)[C@](C)(O)C[C@@H](C)CN(CCNC(=S)NCc2ccccc2)[C@H](C)[C@@H](O)[C@]1(C)O |  | 14000 nM | 9000 nM | 72 nM | 106 nM | > 2 h |  |  | > 2 h | 109 nM |  |  |  | 
CC[C@H]1OC(=O)[C@H](C)[C@@H](O[C@H]2C[C@@](C)(OC)[C@@H](O)[C@H](C)O2)[C@H](C)[C@@H](O[C@@H]2O[C@H](C)C[C@H](N(C)C)[C@H]2O)[C@](C)(O)C[C@@H](C)CN(CCNC(=O)NC(C)c2cccc3ccccc23)[C@H](C)[C@@H](O)[C@]1(C)O (stereo not given in full) |  | 10000 nM | 8000 nM | 33 nM | 46 nM | > 2 h |  |  | > 2 h | 179 nM |  |  |  | 
CC[C@H]1OC(=O)[C@H](C)[C@@H](O[C@H]2C[C@@](C)(OC)[C@@H](O)[C@H](C)O2)[C@H](C)[C@@H](O[C@@H]2O[C@H](C)C[C@H](N(C)C)[C@H]2O)[C@](C)(O)C[C@@H](C)CN(CCNC(=S)Nc2ccccc2)[C@H](C)[C@@H](O)[C@]1(C)O |  | 48000 nM | 16000 nM | 443 nM | 113 nM | > 2 h |  |  | > 2 h | 183 nM |  |  |  | 
CC[C@H]1OC(=O)[C@H](C)[C@@H](O[C@H]2C[C@@](C)(OC)[C@@H](O)[C@H](C)O2)[C@H](C)[C@@H](O[C@@H]2O[C@H](C)C[C@H](N(C)C)[C@H]2O)[C@](C)(O)C[C@@H](C)CN(CCNC(=O)NCCc2ccccc2)[C@H](C)[C@@H](O)[C@]1(C)O |  | > 50000 nM | 45000 nM | 105 nM | 243 nM | > 2 h |  |  | > 2 h | 546 nM |  |  |  | 
CC[C@H]1OC(=O)[C@H](C)[C@@H](O[C@H]2C[C@@](C)(OC)[C@@H](O)[C@H](C)O2)[C@H](C)[C@@H](O[C@@H]2O[C@H](C)C[C@H](N(C)C)[C@H]2O)[C@](C)(O)C[C@@H](C)CN(CCNC(=S)NCCc2ccccc2)[C@H](C)[C@@H](O)[C@]1(C)O |  | 9000 nM | 4000 nM | 102 nM | 128 nM | > 2 h |  |  | > 2 h | 203 nM |  |  |  | 
